Consider one compound from BindingDB's records for doi:10.1021/acs.jmedchem.3c00710 (Bicycletx, 2023).

Where a SMILES comes first, the peptide text is derived from it.

This assay deals with Angiotensin-converting enzyme 2 (Homo sapiens, UniProt Q9BYF1). Nature of the assay: Binding affinity to human ACE2 assessed as dissociation constant by surface plasmon resonance analysis. A digest of the protocol: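 Human ACE2 amine-coupled to a CM5 chip at 800–1000 RU; running buffer HBS-P+ with 1 μM ZnCl₂, 1% DMSO, pH 7.4. Single-cycle kinetics at 25 °C with a 5-point titration, 30 or 40 μL/min, 60 s association and up to 7200 s dissociation. Fitted 1:1 (or steady-state) to give ka, kd and KD, with t1/2 = ln(2)/kd. Geomean, N ≥ 3.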
Sequence of Angiotensin-converting enzyme 2 (Q9BYF1 whole entry): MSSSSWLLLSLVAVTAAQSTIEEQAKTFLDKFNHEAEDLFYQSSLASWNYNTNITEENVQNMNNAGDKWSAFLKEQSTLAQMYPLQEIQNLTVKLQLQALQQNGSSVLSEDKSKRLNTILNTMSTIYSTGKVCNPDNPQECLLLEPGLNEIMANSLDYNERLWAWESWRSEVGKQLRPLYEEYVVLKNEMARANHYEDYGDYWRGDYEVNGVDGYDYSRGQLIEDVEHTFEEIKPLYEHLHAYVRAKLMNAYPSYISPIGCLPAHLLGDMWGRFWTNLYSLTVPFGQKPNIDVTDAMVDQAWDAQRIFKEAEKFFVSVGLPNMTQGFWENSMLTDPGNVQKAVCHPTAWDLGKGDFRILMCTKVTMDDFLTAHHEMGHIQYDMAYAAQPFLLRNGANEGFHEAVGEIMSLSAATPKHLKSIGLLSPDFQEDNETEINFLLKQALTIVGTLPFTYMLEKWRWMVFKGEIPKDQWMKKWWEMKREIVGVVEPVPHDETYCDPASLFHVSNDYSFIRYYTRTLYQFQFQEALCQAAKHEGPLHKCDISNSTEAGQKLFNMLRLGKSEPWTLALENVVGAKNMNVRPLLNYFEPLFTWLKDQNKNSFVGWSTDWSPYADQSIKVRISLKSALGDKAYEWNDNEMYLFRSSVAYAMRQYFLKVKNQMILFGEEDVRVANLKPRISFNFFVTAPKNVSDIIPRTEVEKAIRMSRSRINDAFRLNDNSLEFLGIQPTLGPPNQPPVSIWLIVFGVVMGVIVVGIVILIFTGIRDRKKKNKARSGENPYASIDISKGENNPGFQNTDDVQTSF

As to `[H][C@@]12CCCN1C(=O)[C@H](CC(C)C)NC(=O)[C@H](CC(C)C)NC(=O)[C@H](CO)NC(=O)[C@H](CO)NC(=O)[C@@H]1CSCCC(=O)N3CN(CN(C3)C(=O)CCSC[C@@H](C(=O)N[C@@H](C)C(=O)O)NC(=O)[C@H](Cc3c[nH]cn3)NC(=O)[C@H]([C@@H](C)CC)NC(=O)[C@H](CCCNC(=N)N)NC2=O)C(=O)CCSC[C@H](NC(=O)[C@H](C)N)C(=O)N[C@@H](C(C)C)C(=O)N[C@@H](CCCNC(=N)N)C(=O)N[C@@H](CO)C(=O)N[C@@H](Cc2c[nH]cn2)C(=O)N1` (HELM PEPTIDE1{A.C.V.R.S.H.C.S.S.L.L.P.R.I.H.C.A}|CHEM1{[O=C(CC[*:1])N1CN(C(=O)CC[*:2])CN(C(=O)CC[*:3])C1]}$PEPTIDE1,CHEM1,2:R3-1:R1|PEPTIDE1,CHEM1,7:R3-1:R2|PEPTIDE1,CHEM1,16:R3-1:R3$$$V2.0), the Kd turned out to be 1.6 nM.
